In ChEMBL document CHEMBL1649165, “Activity profile in vitro of micafungin against Spanish clinical isolates of common and emerging species of yeasts and molds” (2009):
*1 amine or outer side, *2 acyl side, *3 side chain or, on linkers, in order; H or OH if unused. Where a SMILES comes first, the peptide text is derived from it. Bridges are numbered along the chain shown (N, C = ends). [ ]: non-standard residue; d: D form. The star is where a group is joined. hTyr(3S-OH,4S-OH,3'-OSO3H) = N[C@H](C(=O)O)[C@H](O)[C@@H](O)c1ccc(O)c(OS(=O)(=O)O)c1; Orn(4R-OH,5R-OH) = O=C([C@H](C[C@@H](O)[C@@H](O)N[*:3])N[*:1])[*:2]; Pro(3S-OH,4S-Me) = C[C@H]1CN[C@H](C(=O)O)[C@H]1O; X1 = CCCCCOc1ccc(-c2cc(-c3ccc(C(=O)*)cc3)no2)cc1; Gln(3R-OH) = NC(=O)C[C@@H](O)[C@H](N)C(=O)O; Hyp = O=C(O)[C@@H]1C[C@@H](O)CN1

Key:
Format in all cases: functional
Fusarium equiseti = test: Antimicrobial activity against Fusarium equiseti by broth microdilution method
How it was run: (§1)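 Clinical mould isolates, tested by broth microdilution using the AFST-EUCAST reference method for filamentous fungi. For echinocandins, the endpoint was the minimum effective concentration: the lowest drug concentration giving aberrant hyphal growth, read with an inverted microscope.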

[1] = test system: Meyerozyma guilliermondii; test: Antimicrobial activity against Candida guilliermondii by broth microdilution method
How it was run: (§2)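 Clinical isolates from human patients, tested by broth microdilution using the AFST-EUCAST reference procedure for fermentative yeasts. The MIC was read per that reference method.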

Aureobasidium pullulans = test: Antimicrobial activity against Aureobasidium pullulans by broth microdilution method
Rhizopus arrhizus = test: Antimicrobial activity against Rhizopus oryzae by broth microdilution method
How it was run: (§3)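 Filamentous fungus clinical isolates tested by the AFST-EUCAST reference broth microdilution method for moulds. For echinocandins, the endpoint was the minimum effective concentration: the lowest drug concentration giving aberrant hyphal growth, read with an inverted microscope.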

Candida orthopsilosis = test: Antimicrobial activity against Candida orthopsilosis by broth microdilution method; settings: Lodderomyces orthopsilosis; how it was run: as §2
Aspergillus ustus = test: Antimicrobial activity against Aspergillus ustus by broth microdilution method; how it was run: as §1
[2] = test system: Cladophialophora bantiana; test: Antimicrobial activity against Cladophialophora bantiana by broth microdilution method; how it was run: as §1
Ustilago = test: Antimicrobial activity against Ustilago spp by broth microdilution method
Exophiala dermatitidis = test: Antimicrobial activity against Exophiala dermatitidis by broth microdilution method
Neurospora sitophila = test: Antimicrobial activity against Chrysonilia sitophila by broth microdilution method; how it was run: as §1
Aspergillus nidulans = test: Antimicrobial activity against Aspergillus nidulans by broth microdilution method; how it was run: as §1
Beauveria bassiana = test: Antimicrobial activity against Beauveria bassiana by broth microdilution method; how it was run: as §1
Debaryomyces hansenii = test: Antimicrobial activity against Candida famata by broth microdilution method; how it was run: as §2
Cladosporium = test: Antimicrobial activity against Cladosporium spp. by broth microdilution method; how it was run: as §1
Aspergillus versicolor = test: Antimicrobial activity against Aspergillus versicolor by broth microdilution method; how it was run: as §1
Rhodotorula glutinis = test: Antimicrobial activity against Rhodotorula glutinis by broth microdilution method
How it was run: (§4)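 Nonfermentative yeast clinical isolates (Rhodotorula, Trichosporon) tested by broth microdilution. The EUCAST yeast recommendations were followed strictly, with one minor modification to improve growth. MIC was read as the endpoint.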

Hortaea werneckii = test: Antimicrobial activity against Hortaea werneckii by broth microdilution method
Aspergillus glaucus = test: Antimicrobial activity against Aspergillus glaucus by broth microdilution method; how it was run: as §1
Exophiala jeanselmei = test: Antimicrobial activity against Exophiala jeanselmei by broth microdilution method
Candida metapsilosis = test: Antimicrobial activity against Candida metapsilosis by broth microdilution method; settings: Lodderomyces metapsilosis; how it was run: as §2
[3] = test system: Scopulariopsis brevicaulis; test: Antimicrobial activity against Scopulariopsis brevicaulis by broth microdilution method; how it was run: as §3
[4] = Antimicrobial activity against Hormographiella aspergillata by broth microdilution method; settings: Coprinopsis cinerea; how it was run: as §3
Trichosporon ovoides = test: Antimicrobial activity against Trichosporon ovoides by broth microdilution method; how it was run: as §4
Pichia kudriavzevii = test: Antimicrobial activity against Candida krusei by broth microdilution method; how it was run: as §2
[5] = Antimicrobial activity against Rhizopus microsporus by broth microdilution method; how it was run: as §3
Lomentospora prolificans = test: Antimicrobial activity against Scedosporium prolificans by broth microdilution method; how it was run: as §3
[6] = test system: Cunninghamella bertholletiae; test: Antimicrobial activity against Cunninghamella bertholletiae by broth microdilution method; how it was run: as §1
Lichtheimia corymbifera = test: Antimicrobial activity against Mycocladus corymbiferus by broth microdilution method; how it was run: as §3
Trichosporon inkin = test: Antimicrobial activity against Trichosporon inkin by broth microdilution method; how it was run: as §4
Candida parapsilosis = test: Antimicrobial activity against Candida parapsilosis by broth microdilution method; settings: Lodderomyces parapsilosis; how it was run: as §2
Fusarium solani = test: Antimicrobial activity against Fusarium solani by broth microdilution method; how it was run: as §3
Phialemonium curvatum = test: Antimicrobial activity against Phialemonium curvatum by broth microdilution method; settings: Thyridium curvatum; how it was run: as §3
Clavispora lusitaniae = test: Antimicrobial activity against Candida lusitaniae by broth microdilution method; how it was run: as §2
[7] = test system: Cryptococcus deneoformans; test: Antimicrobial activity against Cryptococcus neoformans var. neoformans by broth microdilution method
How it was run: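 Clinical isolates of nonfermentative yeasts, tested by broth microdilution following EUCAST recommendations. The only change from that method was a minor modification to improve growth.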

Fusarium oxysporum = test: Antimicrobial activity against Fusarium oxysporum by broth microdilution method; how it was run: as §1
Rhizomucor = test: Antimicrobial activity against Rhizomucor spp.by broth microdilution method; how it was run: as §3
Geotrichum candidum = test: Antimicrobial activity against Galactomyces geotrichum by broth microdilution method
Saksenaea vasiformis = test: Antimicrobial activity against Saksenaea vasiformis by broth microdilution method; how it was run: as §3
[8] = test system: Kazachstania pintolopesii; test: Antimicrobial activity against Candida pintolopesii by broth microdilution method; settings: Arxiozyma pintolopesii; how it was run: as §2
Rhodotorula mucilaginosa = test: Antimicrobial activity against Rhodotorula mucilaginosa by broth microdilution method; how it was run: as §4
Lewia infectoria = test: Antimicrobial activity against Alternaria infectoria by broth microdilution method; how it was run: as §1

CCCCCOc1ccc(-c2cc(-c3ccc(C(=O)N[C@H]4C[C@@H](O)[C@@H](O)NC(=O)[C@@H]5[C@@H](O)[C@@H](C)CN5C(=O)[C@H]([C@H](O)CC(N)=O)NC(=O)[C@H]([C@H](O)[C@@H](O)c5ccc(O)c(OS(=O)(=O)O)c5)NC(=O)[C@@H]5C[C@@H](O)CN5C(=O)[C@H]([C@@H](C)O)NC4=O)cc3)no2)cc1 [MICAFUNGIN] (X1-[Orn(4R-OH,5R-OH)]T[Hyp][hTyr(3S-OH,4S-OH,3'-OSO3H)][Gln(3R-OH)][Pro(3S-OH,4S-Me)]; lactam 1-C)
1 µg/mL: MIC90 [1] | MIC90 (Candida parapsilosis)
0.06 µg/mL: MIC90 (Aureobasidium pullulans) | MIC50 (Aspergillus ustus) | MIC90 [2] | MIC90 (Exophiala dermatitidis) | MIC90 (Cladosporium) | MIC90 (Aspergillus versicolor) | MIC90 (Hortaea werneckii) | MIC50 (Aspergillus glaucus) | MIC90 (Exophiala jeanselmei) | MIC90 (Pichia kudriavzevii)
0.03 µg/mL: MIC50 (Aureobasidium pullulans) | MIC50 (Candida orthopsilosis) | MIC50 [2] | MIC50 (Exophiala dermatitidis) | MIC50 (Aspergillus nidulans) | MIC50 (Debaryomyces hansenii) | MIC50 (Cladosporium) | MIC50 (Aspergillus versicolor) | MIC50 (Hortaea werneckii) | MIC50 (Exophiala jeanselmei) | MIC50 (Candida metapsilosis) | MIC50 (Pichia kudriavzevii) | MIC50 (Clavispora lusitaniae) | MIC90 (Clavispora lusitaniae) | MIC50 [8]
> 16 µg/mL: MIC50 (Fusarium equiseti) | MIC90 (Fusarium equiseti) | MIC50 (Rhizopus arrhizus) | MIC90 (Rhizopus arrhizus) | MIC50 (Ustilago) | MIC90 (Ustilago) | MIC50 (Neurospora sitophila) | MIC90 (Neurospora sitophila) | MIC90 (Aspergillus nidulans) | MIC50 (Beauveria bassiana) | MIC90 (Beauveria bassiana) | MIC50 (Rhodotorula glutinis) | MIC90 (Rhodotorula glutinis) | MIC50 [3] | MIC90 [3] | MIC50 [4] | MIC90 [4] | MIC50 (Trichosporon ovoides) | MIC90 (Trichosporon ovoides) | MIC50 [5] | MIC90 [5] | MIC90 (Lomentospora prolificans) | MIC50 [6] | MIC90 [6] | MIC50 (Lichtheimia corymbifera) | MIC90 (Lichtheimia corymbifera) | MIC50 (Trichosporon inkin) | MIC90 (Trichosporon inkin) | MIC50 (Fusarium solani) | MIC90 (Fusarium solani) | MIC50 (Phialemonium curvatum) | MIC90 (Phialemonium curvatum) | MIC50 [7] | MIC90 [7] | MIC50 (Fusarium oxysporum) | MIC90 (Fusarium oxysporum) | MIC50 (Rhizomucor) | MIC90 (Rhizomucor) | MIC50 (Geotrichum candidum) | MIC90 (Geotrichum candidum) | MIC50 (Saksenaea vasiformis) | MIC90 (Saksenaea vasiformis) | MIC50 (Rhodotorula mucilaginosa) | MIC90 (Rhodotorula mucilaginosa) | MIC50 (Lewia infectoria) | MIC90 (Lewia infectoria)
8 µg/mL: MIC50 (Lomentospora prolificans)
0.25 µg/mL: MIC90 (Aspergillus ustus) | MIC90 (Aspergillus glaucus)
0.12 µg/mL: MIC50 [1] | MIC90 (Candida orthopsilosis) | MIC90 (Debaryomyces hansenii) | MIC90 (Candida metapsilosis) | MIC90 [8]
0.5 µg/mL: MIC50 (Candida parapsilosis)
